Experimental data of several laboratories.
Each line is one published result; the experiments were not run side by side.
Cell line: MDA-MB-231
Observed: cell growth or viability

The IC50 of `O=C(Nc1nnc(-c2cc3ccccc3[nH]2)s1)c1cc2c([nH]c3ccccc32)c(-c2ccc(Cl)cc2)n1` is reported as 4.45 µM (MTT; 72 h).
For `CC(C)[C@H](N)c1nc2cc(-c3ccncc3F)sc2c(=O)[nH]1`, the IC50 was 1.19 µM (MTT).
The IC50 of `c1ccc2[nH]c(-c3ccncc3)nc2c1` is reported as greater than 100 µM (MTT; 48 h).
For `C[C@@H]1C[C@@H](c2cccc(Cl)c2)c2c(cc3ccccn23)C(=O)O1` (racemic), the IC50 was greater than 100 µM (resazurin; 72 h).
The IC50 of `O=Cc1ccc(-c2ccc3ncnc(Nc4cccc(C(F)(F)F)c4)c3c2)cc1` is reported as 8.67 µM (MTT; 24 h).
The IC50 of `Cc1cc(NS(=O)(=O)c2ccc(NC(=O)COc3ccc(C(C)(C)c4ccccc4)cc3)cc2)nc(C)n1` is reported as 39 µM (MTT; 48 h).
`FC(F)(F)c1cccc(Nc2ncnc3ccc(-c4ccc(Cl)cc4)cc23)c1` has an IC50 of 11.4 µM (MTT; 24 h).
With `COc1cccc(-c2nc3ccccc3n2Cc2ccccc2)c1` the IC50 was 43.3 µM (MTT).
For `CN(C)c1ccc2cc(C(=O)N[C@@H](CCCNC(=N)CCl)C(=O)NCc3ccccc3)ccc2c1`, the IC50 was 7 µM (48 h).
`CC(=O)O[C@H]1C(=O)[C@@]2(C)[C@H]([C@H](OC(=O)c3ccccc3)[C@]3(O)C[C@H](OC(=O)[C@H](O)[C@@H](NC(=O)c4ccccc4)c4ccccc4)C(C)=C1C3(C)C)[C@]1(OC(C)=O)CO[C@@H]1C[C@@H]2O` has an IC50 of 0.0051 µM (72 h).
For `C[C@@H]1C[C@H](c2cccc(F)c2)c2c(cc3ccccn23)C(=O)O1` (racemic), the IC50 was 79.5 µM (resazurin; 72 h).
`Cc1ccc2nc(-c3ccc(F)cc3)[nH]c2c1` has an IC50 of greater than 100 µM (MTT; 48 h).
The IC50 of `COc1cc(Nc2nccc(-c3cnn4nc(OC)ccc34)n2)cc(C(F)(F)F)c1` is reported as 1.8 µM (ATP luminescence).
The IC50 of `COc1ccc(-c2nc3ccccc3[nH]2)cc1OC` is reported as 50.1 µM (MTT; 48 h).
For `CC(C)CCC[C@@H](C)[C@H]1CC[C@H]2[C@@H]3CC=C4C[C@@H](O)CC[C@]4(C)[C@H]3CC[C@]12C`, the IC50 was greater than 30 µM (resazurin; 72 h).
`Cc1ccc2nc(-c3ccc([N+](=O)[O-])cc3)n(Cc3ccc(Cl)cc3)c2c1` has an IC50 of 9.02 µM (MTT).
The IC50 of `COc1ccc(/C=C/C(=O)c2cc(Br)ccc(=O)c2O)cc1` is reported as 26.1 µM (MTT; 72 h).
For `COc1ccc(-c2nc(C(=O)Nc3nnc(-c4cc5ccccc5[nH]4)s3)cc3c2[nH]c2ccccc23)cc1`, the IC50 was 3.28 µM (MTT; 72 h).
With `Clc1ccccc1-c1nc2ccccc2[nH]1` the IC50 was 50.3 µM (MTT; 48 h).
`Oc1ccc(-c2ccc3ncnc(Nc4cccc(C(F)(F)F)c4)c3c2)cc1` gave an IC50 of 3.96 µM (MTT; 24 h).
With `C=CCNC1=C2C[C@@H](C)C[C@H](OC)[C@H](O)[C@@H](C)/C=C(\C)[C@H](OC(N)=O)[C@@H](OC)/C=C\C=C(/C)C(=O)NC(=CC1=O)C2=O` the IC50 was 0.338 µM (MTT).
`COc1cccc(-c2nc3ccc(C)cc3[nH]2)c1` gave an IC50 of 15.6 µM (MTT; 48 h).
With `O=C(c1cc(Cc2n[nH]c(=O)c3ccccc23)ccc1F)N1CCN(C(=O)C2CC2)CC1` the IC50 was 246 µM (MTT; 48 h).
